According to ChEMBL document CHEMBL5058577, “EUbOPEN Chemogenomics Library 2 (Multiplex)” (2022):

Test system: HEK-293T
Assay: Multiplex assay against HEK293T
Format: toxicity, cell-based
Details: human
How it was run: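 Cells stained live at seeding with Hoechst33342, BioTracker Green Microtubule Cytoskeleton Dye, MitoTracker Red and Annexin V Alexa Fluor 680 were imaged on a CQ1 microscope at 37°C and 5% CO2 after compound addition. Their classification by CellPathfinder machine-learning gating ran from Hoechst high-intensity objects versus normal cells, to healthy, pyknosed or fragmented nuclei among normal cells, to mitotic or apoptotic among pyknosed cells. Tubulin, mitochondrial-mass and membrane-permeability phenotypes are per cents of healthy-nucleus cells.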

[1] = 12 h, 1 µM, compound concentration 1 uM, replicate 1
[2] = 12 h, 1 µM, compound concentration 1 uM, replicate 2
[3] = 12 h, 10 µM, compound concentration 10 uM, replicate 1
[4] = 12 h, 10 µM, compound concentration 10 uM, replicate 2
[5] = 24 h, 1 µM, compound concentration 1 uM, replicate 1
[6] = 24 h, 1 µM, compound concentration 1 uM, replicate 2
[7] = 24 h, 10 µM, compound concentration 10 uM, replicate 1
[8] = 24 h, 10 µM, compound concentration 10 uM, replicate 2
[9] = 48 h, 1 µM, compound concentration 1 uM, replicate 1
[10] = 48 h, 1 µM, compound concentration 1 uM, replicate 2
[11] = 48 h, 10 µM, compound concentration 10 uM, replicate 1
[12] = 48 h, 10 µM, compound concentration 10 uM, replicate 2

SMILES: Cc1sc2c(c1C)C(c1ccc(Cl)cc1)=N[C@@H](CC(=O)NCCCCCCCCNC(=O)COc1cccc3c1C(=O)N(C1CCC(=O)NC1=O)C3=O)c1nnc(C)n1-2 (stereo not given in full)
- Population Apoptotic (%) [1]: 66%
- Population Fragmented Nuclei (%) [1]: 5%
- Population Healthy Nuclei (%) [1]: 55%
- Population Hoechst High Intensity Objects (%) [1]: 9%
- Population Membrane Permeable-Phenotype (%) [1]: 0%
- Population Mitochondria Different-Phenotype (%) [1]: 73%
- Population Mitotic Cells (%) [1]: 33%
- Population Normal (%) [1]: 90%
- Population Pyknosed Nuclei (%) [1]: 39%
- Population Tubulin-Different-Phenotype (%) [1]: 49%
- Total Cell Count [1]: 175
- Population Apoptotic (%) [2]: 62%
- Population Fragmented Nuclei (%) [2]: 6%
- Population Healthy Nuclei (%) [2]: 69%
- Population Hoechst High Intensity Objects (%) [2]: 30%
- Population Mitochondria Different-Phenotype (%) [2]: 91%
- Population Mitotic Cells (%) [2]: 37%
- Population Normal (%) [2]: 69%
- Population Pyknosed Nuclei (%) [2]: 24%
- Population Tubulin-Different-Phenotype (%) [2]: 59%
- Total Cell Count [2]: 205
- Population Apoptotic (%) [3]: 60%
- Population Fragmented Nuclei (%) [3]: 9%
- Population Healthy Nuclei (%) [3]: 67%
- Population Hoechst High Intensity Objects (%) [3]: 14%
- Population Membrane Permeable-Phenotype (%) [3]: 0%
- Population Mitochondria Different-Phenotype (%) [3]: 75%
- Population Mitotic Cells (%) [3]: 39%
- Population Normal (%) [3]: 85%
- Population Pyknosed Nuclei (%) [3]: 23%
- Population Tubulin-Different-Phenotype (%) [3]: 23%
- Total Cell Count [3]: 363
- Population Apoptotic (%) [4]: 53%
- Population Fragmented Nuclei (%) [4]: 8%
- Population Healthy Nuclei (%) [4]: 66%
- Population Hoechst High Intensity Objects (%) [4]: 37%
- Population Mitochondria Different-Phenotype (%) [4]: 87%
- Population Mitotic Cells (%) [4]: 46%
- Population Normal (%) [4]: 62%
- Population Pyknosed Nuclei (%) [4]: 24%
- Population Tubulin-Different-Phenotype (%) [4]: 39%
- Total Cell Count [4]: 315
- Population Apoptotic (%) [5]: 51%
- Population Fragmented Nuclei (%) [5]: 7%
- Population Healthy Nuclei (%) [5]: 61%
- Population Hoechst High Intensity Objects (%) [5]: 6%
- Population Membrane Permeable-Phenotype (%) [5]: 0%
- Population Mitochondria Different-Phenotype (%) [5]: 58%
- Population Mitotic Cells (%) [5]: 48%
- Population Normal (%) [5]: 93%
- Population Pyknosed Nuclei (%) [5]: 31%
- Population Tubulin-Different-Phenotype (%) [5]: 22%
- Total Cell Count [5]: 261
- Population Apoptotic (%) [6]: 67%
- Population Fragmented Nuclei (%) [6]: 6%
- Population Healthy Nuclei (%) [6]: 70%
- Population Hoechst High Intensity Objects (%) [6]: 30%
- Population Mitochondria Different-Phenotype (%) [6]: 83%
- Population Mitotic Cells (%) [6]: 32%
- Population Normal (%) [6]: 69%
- Population Pyknosed Nuclei (%) [6]: 23%
- Population Tubulin-Different-Phenotype (%) [6]: 31%
- Total Cell Count [6]: 231
- Population Apoptotic (%) [7]: 52%
- Population Fragmented Nuclei (%) [7]: 11%
- Population Healthy Nuclei (%) [7]: 64%
- Population Hoechst High Intensity Objects (%) [7]: 12%
- Population Membrane Permeable-Phenotype (%) [7]: 0%
- Population Mitochondria Different-Phenotype (%) [7]: 64%
- Population Mitotic Cells (%) [7]: 47%
- Population Normal (%) [7]: 87%
- Population Pyknosed Nuclei (%) [7]: 24%
- Population Tubulin-Different-Phenotype (%) [7]: 19%
- Total Cell Count [7]: 397
- Population Apoptotic (%) [8]: 57%
- Population Fragmented Nuclei (%) [8]: 9%
- Population Healthy Nuclei (%) [8]: 60%
- Population Hoechst High Intensity Objects (%) [8]: 39%
- Population Mitochondria Different-Phenotype (%) [8]: 86%
- Population Mitotic Cells (%) [8]: 42%
- Population Normal (%) [8]: 60%
- Population Pyknosed Nuclei (%) [8]: 30%
- Total Cell Count [8]: 346
- Population Apoptotic (%) [9]: 55%
- Population Fragmented Nuclei (%) [9]: 7%
- Population Healthy Nuclei (%) [9]: 58%
- Population Hoechst High Intensity Objects (%) [9]: 2%
- Population Membrane Permeable-Phenotype (%) [9]: 0%
- Population Mitochondria Different-Phenotype (%) [9]: 56%
- Population Mitotic Cells (%) [9]: 44%
- Population Normal (%) [9]: 97%
- Population Pyknosed Nuclei (%) [9]: 33%
- Population Tubulin-Different-Phenotype (%) [9]: 30%
- Total Cell Count [9]: 284
- Population Apoptotic (%) [10]: 67%
- Population Fragmented Nuclei (%) [10]: 9%
- Population Healthy Nuclei (%) [10]: 65%
- Population Hoechst High Intensity Objects (%) [10]: 15%
- Population Mitochondria Different-Phenotype (%) [10]: 78%
- Population Mitotic Cells (%) [10]: 32%
- Population Normal (%) [10]: 84%
- Population Pyknosed Nuclei (%) [10]: 25%
- Population Tubulin-Different-Phenotype (%) [10]: 42%
- Total Cell Count [10]: 289
- Population Apoptotic (%) [11]: 48%
- Population Fragmented Nuclei (%) [11]: 9%
- Population Healthy Nuclei (%) [11]: 55%
- Population Hoechst High Intensity Objects (%) [11]: 14%
- Population Membrane Permeable-Phenotype (%) [11]: 0%
- Population Mitochondria Different-Phenotype (%) [11]: 51%
- Population Mitotic Cells (%) [11]: 51%
- Population Normal (%) [11]: 85%
- Population Pyknosed Nuclei (%) [11]: 35%
- Population Tubulin-Different-Phenotype (%) [11]: 17%
- Total Cell Count [11]: 403
- Population Apoptotic (%) [12]: 65%
- Population Fragmented Nuclei (%) [12]: 15%
- Population Healthy Nuclei (%) [12]: 52%
- Population Hoechst High Intensity Objects (%) [12]: 31%
- Population Mitochondria Different-Phenotype (%) [12]: 76%
- Population Mitotic Cells (%) [12]: 34%
- Population Normal (%) [12]: 69%
- Population Pyknosed Nuclei (%) [12]: 31%
- Population Tubulin-Different-Phenotype (%) [12]: 31%
- Total Cell Count [12]: 300
